Data taken from ChEMBL document CHEMBL1955842, “Substituent effects on P2-cyclopentyltetrahydrofuranyl urethanes: design, synthesis, and X-ray studies of potent HIV-1 protease inhibitors” (Bioorg Med Chem Lett, 2012).

Key:
[1] = test system: Human immunodeficiency virus 1; test: Antiviral activity against HIV1 […] infected in human MT2 cells by MTT assay; type: functional, organism-based; conditions: Human immunodeficiency virus 1, MT2
Procedure, shortened: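 MT-2 human T-lymphoid cells (2 × 10^3) infected with 100 TCID50 of HIV-1LAI and cultured with inhibitor present. IC50 read out by MTT assay.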

[2] = target: Protease (Human immunodeficiency virus 1, UniProt Q9YQ12); test: Inhibition of HIV1 protease using hexapeptide Ac-Thr-Ile-Nle-Nle-Gln-Arg-NH2 as substrate by fluorimetric assay
Protease, sequence (Q9YQ12 whole entry): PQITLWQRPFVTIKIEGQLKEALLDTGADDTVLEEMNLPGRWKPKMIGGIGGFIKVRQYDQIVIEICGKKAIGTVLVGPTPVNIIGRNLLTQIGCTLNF

[3] = test system: Human immunodeficiency virus 1; test: Ratio of EC50 for HIV1 MDR/B harboring protease L10I, K14R, L33I, M36I, M46I, F53I, K55R, I62V, L63P, A71V, G73S, V82A, L90M, I93L mutant to EC50 for HIV1 ERS104 harboring wild type protease; type: functional
Procedure, shortened: (§1)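 Fold-change: EC50 against each multidrug-resistant HIV-1 isolate divided by EC50 against wild-type HIV-1ERS104pre. Assays run in duplicate; values are means (±1 standard deviation) from two or three independent experiments.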

[4] = test system: Human immunodeficiency virus 1; test: Ratio of EC50 for HIV1 MDR/TM harboring protease L10I, K14R, R41K, M46L, I54V, L63P, A71V, V82A, L90M, I93L mutant to EC50 for HIV1 ERS104 harboring wild type protease; type: functional; procedure, shortened: as §1
[5] = test system: Human immunodeficiency virus 1; test: Antiviral activity against HIV1 MDR/TM harboring protease L10I, K14R, R41K, M46L, I54V, L63P, A71V, V82A, L90M, I93L mutant infected in PHA-PBM cells assessed as inhibition of p24 Gag protein production; type: functional, organism-based; conditions: Human immunodeficiency virus 1, MDR/TM, PBMC
Procedure, shortened: (§2)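 EC50 measured against each isolate. Assays run in duplicate. Values are means (±1 standard deviation) from two or three independent experiments. Fold-change for each isolate is its EC50 relative to the EC50 for wild-type HIV-1ERS104pre.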

[6] = test system: Human immunodeficiency virus 1; test: Antiviral activity against wild type HIV1 ERS104 infected in PHA-PBM cells assessed as inhibition of p24 Gag protein production; type: functional, organism-based; conditions: Human immunodeficiency virus 1, ERS104, PBMC; procedure, shortened: as §2
[7] = test system: Human immunodeficiency virus 1; test: Antiviral activity against HIV1 MDR/B harboring protease L10I, K14R, L33I, M36I, M46I, F53I, K55R, I62V, L63P, A71V, G73S, V82A, L90M, I93L mutant infected in PHA-PBM cells assessed as inhibition of p24 Gag protein production; type: functional, organism-based; conditions: Human immunodeficiency virus 1, MDR/B, PBMC; procedure, shortened: as §2
[8] = test system: Human immunodeficiency virus 1; test: Ratio of EC50 for HIV1 MDR/G harboring protease L10I, V11I, T12E, I15V, L19I, R41K, M46L, L63P, A71T, V82A, and L90M mutant to EC50 for HIV1 ERS104 harboring wild type protease; type: functional; procedure, shortened: as §1
[9] = test system: Human immunodeficiency virus 1; test: Antiviral activity against HIV1 MDR/C harboring protease L10I, I15V, K20R, L24I, M36I, M46L, I54V, I62V, L63P, K70Q, V82A, and L89 mutant infected in PHA-PBM cells assessed as inhibition of p24 Gag protein production; type: functional, organism-based; conditions: Human immunodeficiency virus 1, MDR/C, PBMC; procedure, shortened: as §2
[10] = test system: Human immunodeficiency virus 1; test: Ratio of EC50 for HIV1 MDR/C harboring protease L10I, I15V, K20R, L24I, M36I, M46L, I54V, I62V, L63P, K70Q, V82A, and L89 mutant to EC50 for HIV1 ERS104 harboring wild type protease; type: functional; procedure, shortened: as §1
[11] = test system: Human immunodeficiency virus 1; test: Antiviral activity against HIV1 MDR/G harboring protease L10I, V11I, T12E, I15V, L19I, R41K, M46L, L63P, A71T, V82A, and L90M mutant infected in PHA-PBM cells assessed as inhibition of p24 Gag protein production; type: functional, organism-based; conditions: Human immunodeficiency virus 1, MDR/G, PBMC; procedure, shortened: as §2

| SMILES | IC50 [1] [nM] | Ki [2] [nM] | Ratio EC50 [3] | Ratio EC50 [4] | EC50 [5] [nM] | EC50 [6] [nM] | EC50 [7] [nM] | Ratio EC50 [8] | EC50 [9] [nM] | Ratio EC50 [10] | EC50 [11] [nM] |
| --- | --- | --- | --- | --- | --- | --- | --- | --- | --- | --- | --- |
| COc1ccc(S(=O)(=O)N(CC(C)C)C[C@@H](O)[C@H](Cc2ccccc2)NC(=O)O[C@@H]2C[C@@H]3[C@@H](OC(=O)N(C)C)CO[C@@H]3C2)cc1 | 4.7 | 0.02 |  |  |  |  |  |  |  |  |  |
| COc1ccc(S(=O)(=O)N(CC(C)C)C[C@@H](O)[C@H](Cc2ccccc2)NC(=O)O[C@@H]2C[C@@H]3[C@H](NC(C)=O)CO[C@@H]3C2)cc1 | 25 | 0.0074 |  |  |  |  |  |  |  |  |  |
| COC(=O)N[C@@H]1CO[C@@H]2C[C@H](OC(=O)N[C@@H](Cc3ccccc3)[C@H](O)CN(CC(C)C)S(=O)(=O)c3ccc(OC)cc3)C[C@H]12 | 1.6 |  | 3 | 3 | 74 | 29 | 75 | 1 | 30 | 1 | 39 |
| COC(=O)N[C@H]1CO[C@@H]2C[C@H](OC(=O)N[C@@H](Cc3ccccc3)[C@H](O)CN(CC(C)C)S(=O)(=O)c3ccc(OC)cc3)C[C@H]12 | 4.6 | 0.004 | 6 | 8 | 24 | 3 | 18 | 7 | 15 | 5 | 20 |
| COc1ccc(S(=O)(=O)N(CC(C)C)C[C@@H](O)[C@H](Cc2ccccc2)NC(=O)O[C@@H]2C[C@@H]3[C@@H](NC(C)=O)CO[C@@H]3C2)cc1 | 31 | 0.0075 |  |  |  |  |  |  |  |  |  |
| CC(C)CN(C[C@@H](O)[C@H](Cc1ccccc1)NC(=O)O[C@H]1CO[C@H]2OCC[C@H]21)S(=O)(=O)c1ccc(N)cc1 |  |  |  |  | 28 |  | 19 |  | 11 |  | 11 |
| COc1ccc(S(=O)(=O)N(CC(C)C)C[C@@H](O)[C@H](Cc2ccccc2)NC(=O)O[C@@H]2C[C@@H]3[C@@H](NS(C)(=O)=O)CO[C@@H]3C2)cc1 | 50 | 0.18 |  |  |  |  |  |  |  |  |  |
| COc1ccc(S(=O)(=O)N(CC(C)C)C[C@@H](O)[C@H](Cc2ccccc2)NC(=O)O[C@@H]2C[C@@H]3[C@H](NS(C)(=O)=O)CO[C@@H]3C2)cc1 | 28 | 0.032 |  |  |  |  |  |  |  |  |  |
